# Laboratory results as given in ChEMBL document CHEMBL4689842, “EUbOPEN Chemogenomics Library wave 1” (2021).
# Assays:
# Assay type in all cases: toxicity, cell-based
# U2OS [1] = experiment: Multiplex assay against U2OS; conditions: human
# Summary of the method: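 At seeding, live cells were stained with Hoechst33342, BioTracker Green Microtubule Cytoskeleton Dye, MitoTracker Red and Annexin V Alexa Fluor 680. After compound addition they were imaged on a CQ1 microscope at 37°C and 5% CO2, and CellPathfinder machine-learning gating sorted them into Hoechst high-intensity objects or normal cells, with normal cells further split into healthy, pyknosed or fragmented nuclei and pyknosed cells into mitotic or apoptotic. Tubulin, mitochondrial-mass and membrane-permeability phenotypes are given as per cents of cells with healthy nuclei.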
# HEK-293T = experiment: Incucyte cell viability with HEK293T; conditions: human, 10 µM, compound concentration 10 uM; note: filed as whole numbers so only -1 and 0 and 1 occur
# Fibroblast = experiment: Incucyte cell viability with human fibroblast; conditions: 10 µM, compound concentration 10 uM; note: filed as whole numbers so only -1 and 0 and 1 occur
# U2OS [2] = experiment: Incucyte cell viability with U2OS; conditions: human, 10 µM, compound concentration 10 uM; note: filed as whole numbers so only -1 and 0 and 1 occur
# [3] = 12 h, 1 µM, compound concentration 1 uM, replicate 1
# [4] = 12 h, 1 µM, compound concentration 1 uM, replicate 2
# [5] = 12 h, 10 µM, compound concentration 10 uM, replicate 1
# [6] = 12 h, 10 µM, compound concentration 10 uM, replicate 2
# [7] = 24 h, 1 µM, compound concentration 1 uM, replicate 1
# [8] = 24 h, 1 µM, compound concentration 1 uM, replicate 2
# [9] = 24 h, 10 µM, compound concentration 10 uM, replicate 1
# [10] = 24 h, 10 µM, compound concentration 10 uM, replicate 2
# [11] = 48 h, 1 µM, compound concentration 1 uM, replicate 1
# [12] = 48 h, 1 µM, compound concentration 1 uM, replicate 2
# [13] = 48 h, 10 µM, compound concentration 10 uM, replicate 1
# [14] = 48 h, 10 µM, compound concentration 10 uM, replicate 2
# [15] = 0 h, replicate number 1, timepoint 0 hours
# [16] = 6 h, replicate number 1, timepoint 6 hours
# [17] = 18 h, replicate number 1, timepoint 18 hours
# [18] = 24 h, replicate number 1, timepoint 24 hours
smiles,measurement,setting,value
CCC(=O)O[C@]1(C(=O)SCF)[C@H](C)C[C@H]2[C@@H]3C[C@H](F)C4=CC(=O)C=C[C@]4(C)[C@@]3(F)[C@@H](O)C[C@@]21C [FLUTICASONE PROPIONATE],Population Apoptotic (%),U2OS [1]; [3],35%
same,Population Fragmented Nuclei (%),U2OS [1]; [3],8%
same,Population Healthy Nuclei (%),U2OS [1]; [3],81%
same,Population Hoechst High Intensity Objects (%),U2OS [1]; [3],5%
same,Population Membrane Permeable-Phenotype (%),U2OS [1]; [3],7%
same,Population Mitochondria Different-Phenotype (%),U2OS [1]; [3],7%
same,Population Mitotic Cells (%),U2OS [1]; [3],64%
same,Population Normal (%),U2OS [1]; [3],94%
same,Population Pyknosed Nuclei (%),U2OS [1]; [3],9%
same,Population Tubulin-Different-Phenotype (%),U2OS [1]; [3],10%
same,Total Cell Count,U2OS [1]; [3],182
same,Population Apoptotic (%),U2OS [1]; [4],71%
same,Population Fragmented Nuclei (%),U2OS [1]; [4],4%
same,Population Healthy Nuclei (%),U2OS [1]; [4],78%
same,Population Hoechst High Intensity Objects (%),U2OS [1]; [4],12%
same,Population Membrane Permeable-Phenotype (%),U2OS [1]; [4],3%
same,Population Mitochondria Different-Phenotype (%),U2OS [1]; [4],9%
same,Population Mitotic Cells (%),U2OS [1]; [4],28%
same,Population Normal (%),U2OS [1]; [4],87%
same,Population Pyknosed Nuclei (%),U2OS [1]; [4],16%
same,Population Tubulin-Different-Phenotype (%),U2OS [1]; [4],9%
same,Total Cell Count,U2OS [1]; [4],68
same,Population Apoptotic (%),U2OS [1]; [5],53%
same,Population Fragmented Nuclei (%),U2OS [1]; [5],14%
same,Population Healthy Nuclei (%),U2OS [1]; [5],72%
same,Population Hoechst High Intensity Objects (%),U2OS [1]; [5],9%
same,Population Membrane Permeable-Phenotype (%),U2OS [1]; [5],22%
same,Population Mitochondria Different-Phenotype (%),U2OS [1]; [5],47%
same,Population Mitotic Cells (%),U2OS [1]; [5],46%
same,Population Normal (%),U2OS [1]; [5],90%
same,Population Pyknosed Nuclei (%),U2OS [1]; [5],13%
same,Population Tubulin-Different-Phenotype (%),U2OS [1]; [5],48%
same,Total Cell Count,U2OS [1]; [5],155
same,Population Apoptotic (%),U2OS [1]; [6],28%
same,Population Fragmented Nuclei (%),U2OS [1]; [6],8%
same,Population Healthy Nuclei (%),U2OS [1]; [6],81%
same,Population Hoechst High Intensity Objects (%),U2OS [1]; [6],8%
same,Population Membrane Permeable-Phenotype (%),U2OS [1]; [6],3%
same,Population Mitochondria Different-Phenotype (%),U2OS [1]; [6],37%
same,Population Mitotic Cells (%),U2OS [1]; [6],71%
same,Population Normal (%),U2OS [1]; [6],92%
same,Population Pyknosed Nuclei (%),U2OS [1]; [6],10%
same,Population Tubulin-Different-Phenotype (%),U2OS [1]; [6],35%
same,Total Cell Count,U2OS [1]; [6],48
same,Population Apoptotic (%),U2OS [1]; [7],37%
same,Population Fragmented Nuclei (%),U2OS [1]; [7],4%
same,Population Healthy Nuclei (%),U2OS [1]; [7],86%
same,Population Hoechst High Intensity Objects (%),U2OS [1]; [7],3%
same,Population Membrane Permeable-Phenotype (%),U2OS [1]; [7],6%
same,Population Mitochondria Different-Phenotype (%),U2OS [1]; [7],5%
same,Population Mitotic Cells (%),U2OS [1]; [7],62%
same,Population Normal (%),U2OS [1]; [7],96%
same,Population Pyknosed Nuclei (%),U2OS [1]; [7],8%
same,Population Tubulin-Different-Phenotype (%),U2OS [1]; [7],6%
same,Total Cell Count,U2OS [1]; [7],230
same,Population Apoptotic (%),U2OS [1]; [8],16%
same,Population Fragmented Nuclei (%),U2OS [1]; [8],3%
same,Population Healthy Nuclei (%),U2OS [1]; [8],84%
same,Population Hoechst High Intensity Objects (%),U2OS [1]; [8],11%
same,Population Membrane Permeable-Phenotype (%),U2OS [1]; [8],11%
same,Population Mitochondria Different-Phenotype (%),U2OS [1]; [8],11%
same,Population Mitotic Cells (%),U2OS [1]; [8],83%
same,Population Normal (%),U2OS [1]; [8],88%
same,Population Pyknosed Nuclei (%),U2OS [1]; [8],11%
same,Population Tubulin-Different-Phenotype (%),U2OS [1]; [8],20%
same,Total Cell Count,U2OS [1]; [8],78
same,Population Apoptotic (%),U2OS [1]; [9],53%
same,Population Fragmented Nuclei (%),U2OS [1]; [9],17%
same,Population Healthy Nuclei (%),U2OS [1]; [9],61%
same,Population Hoechst High Intensity Objects (%),U2OS [1]; [9],9%
same,Population Membrane Permeable-Phenotype (%),U2OS [1]; [9],43%
same,Population Mitochondria Different-Phenotype (%),U2OS [1]; [9],24%
same,Population Mitotic Cells (%),U2OS [1]; [9],46%
same,Population Normal (%),U2OS [1]; [9],90%
same,Population Pyknosed Nuclei (%),U2OS [1]; [9],21%
same,Population Tubulin-Different-Phenotype (%),U2OS [1]; [9],41%
same,Total Cell Count,U2OS [1]; [9],189
same,Population Apoptotic (%),U2OS [1]; [10],58%
same,Population Fragmented Nuclei (%),U2OS [1]; [10],5%
same,Population Healthy Nuclei (%),U2OS [1]; [10],78%
same,Population Hoechst High Intensity Objects (%),U2OS [1]; [10],8%
same,Population Membrane Permeable-Phenotype (%),U2OS [1]; [10],6%
same,Population Mitochondria Different-Phenotype (%),U2OS [1]; [10],31%
same,Population Mitotic Cells (%),U2OS [1]; [10],41%
same,Population Normal (%),U2OS [1]; [10],91%
same,Population Pyknosed Nuclei (%),U2OS [1]; [10],16%
same,Population Tubulin-Different-Phenotype (%),U2OS [1]; [10],25%
same,Total Cell Count,U2OS [1]; [10],59
same,Population Apoptotic (%),U2OS [1]; [11],53%
same,Population Fragmented Nuclei (%),U2OS [1]; [11],4%
same,Population Healthy Nuclei (%),U2OS [1]; [11],89%
same,Population Hoechst High Intensity Objects (%),U2OS [1]; [11],2%
same,Population Membrane Permeable-Phenotype (%),U2OS [1]; [11],5%
same,Population Mitochondria Different-Phenotype (%),U2OS [1]; [11],10%
same,Population Mitotic Cells (%),U2OS [1]; [11],46%
same,Population Normal (%),U2OS [1]; [11],97%
same,Population Tubulin-Different-Phenotype (%),U2OS [1]; [11],8%
same,Total Cell Count,U2OS [1]; [11],304
same,Population Apoptotic (%),U2OS [1]; [12],20%
same,Population Fragmented Nuclei (%),U2OS [1]; [12],1%
same,Population Healthy Nuclei (%),U2OS [1]; [12],93%
same,Population Hoechst High Intensity Objects (%),U2OS [1]; [12],8%
same,Population Membrane Permeable-Phenotype (%),U2OS [1]; [12],8%
same,Population Mitochondria Different-Phenotype (%),U2OS [1]; [12],12%
same,Population Mitotic Cells (%),U2OS [1]; [12],80%
same,Population Normal (%),U2OS [1]; [12],91%
same,Population Pyknosed Nuclei (%),U2OS [1]; [12],5%
same,Population Tubulin-Different-Phenotype (%),U2OS [1]; [12],19%
same,Total Cell Count,U2OS [1]; [12],113
same,Population Apoptotic (%),U2OS [1]; [13],72%
same,Population Fragmented Nuclei (%),U2OS [1]; [13],13%
same,Population Healthy Nuclei (%),U2OS [1]; [13],67%
same,Population Hoechst High Intensity Objects (%),U2OS [1]; [13],6%
same,Population Membrane Permeable-Phenotype (%),U2OS [1]; [13],42%
same,Population Mitochondria Different-Phenotype (%),U2OS [1]; [13],18%
same,Population Mitotic Cells (%),U2OS [1]; [13],27%
same,Population Normal (%),U2OS [1]; [13],93%
same,Population Pyknosed Nuclei (%),U2OS [1]; [13],19%
same,Population Tubulin-Different-Phenotype (%),U2OS [1]; [13],38%
same,Total Cell Count,U2OS [1]; [13],260
same,Population Apoptotic (%),U2OS [1]; [14],45%
same,Population Fragmented Nuclei (%),U2OS [1]; [14],4%
same,Population Healthy Nuclei (%),U2OS [1]; [14],85%
same,Population Hoechst High Intensity Objects (%),U2OS [1]; [14],3%
same,Population Membrane Permeable-Phenotype (%),U2OS [1]; [14],11%
same,Population Mitochondria Different-Phenotype (%),U2OS [1]; [14],14%
same,Population Mitotic Cells (%),U2OS [1]; [14],54%
same,Population Normal (%),U2OS [1]; [14],96%
same,Population Pyknosed Nuclei (%),U2OS [1]; [14],11%
same,Population Tubulin-Different-Phenotype (%),U2OS [1]; [14],22%
same,Total Cell Count,U2OS [1]; [14],101
same,Growth Rate,HEK-293T; [15],1
same,Growth Rate,"HEK-293T; 0 h, replicate number 2, timepoint 0 hours",0
same,Growth Rate,HEK-293T; [16],0
same,Growth Rate,"HEK-293T; 12 h, replicate number 1, timepoint 12 hours",0
same,Growth Rate,HEK-293T; [17],0
same,Growth Rate,"HEK-293T; 18 h, replicate number 2, timepoint 18 hours",1
same,Growth Rate,HEK-293T; [18],0
same,Growth Rate,"HEK-293T; 24 h, replicate number 2, timepoint 24 hours",1
same,Growth Rate,Fibroblast; [15],0
same,Growth Rate,Fibroblast; [16],1
same,Growth Rate,Fibroblast; [17],1
same,Growth Rate,Fibroblast; [18],1
same,Growth Rate,U2OS [2]; [15],0
same,Growth Rate,"U2OS [2]; 6 h, replicate number 2, timepoint 6 hours",1
same,Growth Rate,"U2OS [2]; 12 h, replicate number 2, timepoint 12 hours",1
same,Growth Rate,U2OS [2]; [17],1
same,Growth Rate,U2OS [2]; [18],1
